Screening results (PubChem BioAssay)
Only some compounds are listed: those with a hit (about 1.4% of all), similar ones and a draw of the others.
iPSC survival up – increases survival of single human iPS cells. hiPSC single-cell survival, ATPlite luminescence; 100% = ROCK inhibitor wells, 0% = DMSO. 360,000 tested, 0.044% active. survival enhancement, % at 20 µM; in the data active = survival enhancement above about 18%;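 also: cells exposed to compounds for 16 hours before the ATP read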
MT1-MMP act inh – MT1-MMP (human) activation inhibition. HT1080 RFP-PRO-GFP cells, GFP/RFP ratio fluorescence, overnight; percent of plate control window, DMSO zero. GFP/RFP ratio change, % at 20 µM. P50281. 360,000 tested, 0.061% active;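 active = GFP/RFP ratio change of at least 30% with cell ATP level not reduced by more than half and red fluorescence within 50% of control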
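Read-out: GFP/RFP fluorescence ratio; Test system: RFP-PRO-GFP reporter HT1080 cells; Compound dosing: single-point 20 µM compound, 1% DMSO; Times: overnight compound exposure at 37 °C.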
CendR NRP1 mod – modulators of CendR peptide binding to human neuropilin-1; O14786; FAM-RPARPAR peptide binding to NRP-1, fluorescence polarization; inhibition, % at 25 µM; 360,000 tested, 0.85% active; AID 602438;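 active = inhibition or corrected inhibition above about 18%, plus a signal ratio from 0.5 to 1.5, limit read from the data, passing the limit was not always enough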
Target sequence (O14786 whole entry, looked up): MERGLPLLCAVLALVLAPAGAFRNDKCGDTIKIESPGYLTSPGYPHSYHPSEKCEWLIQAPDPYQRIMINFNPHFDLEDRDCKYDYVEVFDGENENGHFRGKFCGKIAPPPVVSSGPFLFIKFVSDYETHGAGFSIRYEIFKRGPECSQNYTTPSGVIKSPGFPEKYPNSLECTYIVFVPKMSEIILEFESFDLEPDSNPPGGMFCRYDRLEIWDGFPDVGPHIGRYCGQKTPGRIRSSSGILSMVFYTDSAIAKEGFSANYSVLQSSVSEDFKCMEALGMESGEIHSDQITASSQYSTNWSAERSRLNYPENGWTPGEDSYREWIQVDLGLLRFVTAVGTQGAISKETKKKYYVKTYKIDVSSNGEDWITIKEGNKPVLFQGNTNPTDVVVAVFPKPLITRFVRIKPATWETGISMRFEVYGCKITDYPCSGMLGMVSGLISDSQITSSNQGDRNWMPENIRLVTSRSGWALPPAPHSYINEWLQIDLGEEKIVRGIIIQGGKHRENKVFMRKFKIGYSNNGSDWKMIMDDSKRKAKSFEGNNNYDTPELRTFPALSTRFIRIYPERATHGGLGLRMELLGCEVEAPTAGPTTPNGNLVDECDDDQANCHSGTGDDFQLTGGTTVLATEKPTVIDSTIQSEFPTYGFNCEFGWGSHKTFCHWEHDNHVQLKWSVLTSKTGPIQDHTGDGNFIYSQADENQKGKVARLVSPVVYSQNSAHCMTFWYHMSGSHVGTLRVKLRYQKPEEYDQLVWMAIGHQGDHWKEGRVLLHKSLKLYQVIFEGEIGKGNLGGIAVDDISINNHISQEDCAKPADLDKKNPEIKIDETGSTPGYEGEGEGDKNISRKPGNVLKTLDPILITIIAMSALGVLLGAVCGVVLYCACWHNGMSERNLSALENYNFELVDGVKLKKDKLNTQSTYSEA
SKN-1 inh – inhibitors of C. elegans SKN-1 | C. elegans VP596 Pgst-4::GFP/RFP ratio, acrylamide-induced, 24 h | inhibition, % at 21.8 µM | 360,000 tested, 0.49% active;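 active = interference check ratio from 0.5 to 1.5 plus GFP to RFP signal ratio inhibition reaching or exceeding a fixed threshold, cut at about 30% in these data, passing the limit was not always enough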
Of the large screens only hits and unclear results are named; the others gave an inactive call; ! = not confirmed by another sample.

NC(=O)C1CCN(c2nc(-c3ccccc3N)cs2)CC1	CendR NRP1 mod 24
COc1ccc(C2CC(=O)C3=C(C2)Nc2ncnn2C3c2ccccc2C)c(OC)c1 (stereo not drawn)	none
O=C1C(=Cc2ccccn2)CCc2ccccc21	SKN-1 inh 39
O=C(COC(=O)c1ccco1)Nc1ccc([N+](=O)[O-])cc1Cl	none
O=c1ccc(-c2ccccc2)nn1Cc1ccccc1	none
O=C(CSc1n[nH]c(=O)n1Cc1ccccc1)Nc1ccc(F)c(F)c1F	none
O=C(C[n+]1ccccc1)N/N=C/c1cccc(Cl)c1Cl	none
COc1ccc(-c2ccc(OC)c(OC)c2OC)c(OC)c1OC	CendR NRP1 mod 20
C=C1CCN([C@@H](CC(C)C)C(=O)O)S(=O)(=O)c2ccccc21	CendR NRP1 mod 25.3
O=C(NC1CC2CCCC(C1)N2Cc1ccccc1)C1CCCCC1 (stereo not drawn)	none
Cc1cccc(N2C(=O)C(Cl)=C(Nc3c(C)n(C)n(-c4ccccc4)c3=O)C2=O)c1C	CendR NRP1 mod 26
Cc1ccc(S(=O)(=O)N(C)Cc2ccc(C(=O)N/N=C/c3ccc(OC(F)F)cc3OC(F)F)cc2)cc1	CendR NRP1 mod 31.0
Cc1cc(C)nc(NC(=O)Cc2ccc([N+](=O)[O-])cc2)c1	none
O/N=C(\c1ccc(Cl)cc1)c1ncc(C(F)(F)F)cc1Cl	none
CCC(=O)NC(c1ccccc1)c1c(O)ccc2ccccc12 (stereo not drawn)	none
CC1CCCCN1S(=O)(=O)c1ccc(N(C(=O)c2cnccn2)C(C(=O)NC2CCCCC2)c2cccs2)cc1 (stereo not drawn)	CendR NRP1 mod 28
NC(=S)NNC(=O)/C(=C/c1ccc(Br)cc1)NC(=O)c1ccccc1	none
CC(C)C(OC(=O)C1=Cc2ccccc2OC1)C(=O)NC1CCCC1 (stereo not drawn)	SKN-1 inh 35.6
O=C(Nc1cc(C(=O)N2CCCC2)ccc1N1CCCC1)c1ccccc1	none
NC1=CC(=O)C(=O)c2ccccc21	CendR NRP1 mod 29
COc1ccc(N2C(=O)CCC(C(=O)NCc3ccccn3)C2c2ccc(OC)c(OC)c2)cc1 (stereo not drawn)	CendR NRP1 mod 22
CC(=O)C[C@H](O)CC(=O)[C@H]1OC(=O)[C@H](C)C/C=C\Cc2ccccc21	CendR NRP1 mod 24.6
CC(NC(=O)c1ccccc1Cl)NC(=O)c1ccccc1Cl	none
CN(C1(C)CCS(=O)(=O)C1)S(=O)(=O)c1cccc([N+](=O)[O-])c1 (stereo not drawn)	none
O=S1(=O)CCOC[C@H](Cc2ccccc2)N1Cc1cccc(F)c1	CendR NRP1 mod 35
Cc1ccc(OCCC(=O)OCC(=O)NCc2ccccc2)cc1	none
COc1ccccc1/C=C/C=N/N1CCN(Cc2ccc(Cl)cc2)CC1	SKN-1 inh 35.5
COc1ccc(OCc2cnc(Cl)s2)cc1	none
Cc1ccc(C(=O)CN(CCC(=O)O)C(=O)c2ccncc2)cc1	CendR NRP1 mod 22
CC(C)CC1Nc2ncnc(N3CCN(c4ccccc4)CC3)c2N(Cc2ccccc2)C1=O (stereo not drawn)	iPSC survival up 22.6!
CCN(CC)S(=O)(=O)c1ccc2c(c1)nc(SC(C)C(N)=O)n2-c1ccc(OC)cc1 (stereo not drawn)	SKN-1 inh 28.7
N/C(=N\OC(=O)c1cccs1)C1(c2ccc(Cl)cc2Cl)CC1	CendR NRP1 mod 36.7
CCN(CC)c1ccc(C(=O)O)cc1	none
CC(C)NC(=S)NNC(=O)C12CC3CC(CC(C3)C1)C2	none
O=C1C=CC(=O)c2c(O)c(N3CCN(CCOCCO)CC3)c(Br)c(O)c21	CendR NRP1 mod 65, SKN-1 inh 47
COc1ccc(N=Cc2ccccc2O)cc1	none
CC(C)(C)NC(=O)C12CC3CC(CC(Cl)(C3)C1)C2	CendR NRP1 mod 22
Cc1ccn(C(=O)c2cc3c(C)nn(-c4ccccc4)c3s2)n1	CendR NRP1 mod 27.7
COc1cccc(C(=O)NCCS(=O)(=O)N2CCN(c3ccccc3)CC2)c1OC	CendR NRP1 mod 25
O=C(/C=C/c1ccccc1)NC1CC2CCC1C2 (stereo not drawn)	none
NC(=S)c1ccc(OCCCc2ccccc2)cc1	none
O=S(=O)(c1ccc(Oc2ccc(Br)cc2F)nc1)N1CCCCC1	none
OCCOCCN1CCN(C2=Nc3ccccc3Sc3ccccc32)CC1	none
CC(=O)Nc1ccc(C(=O)OCC(=O)NC(=O)NC(C)(C)C)cc1	SKN-1 inh 44.9
O=[N+]([O-])c1cccc2ccc(/C=C/c3ccc(Cl)cc3)nc12	SKN-1 inh 38.8
COc1cc(/C=N/NC(=S)Nc2cccnc2)cc(OC)c1OC	none
Cc1cc(=O)oc2cc(OCC(=O)N3c4ccccc4NC(=O)C3(C)C)ccc12	none
Cc1ccccc1-c1cnc(C(O)c2ccc(F)c(F)c2)[nH]1 (stereo not drawn)	CendR NRP1 mod 23.1
CCCOc1ccc(OCC(=O)c2[nH]c(C)c(C(C)=O)c2C)cc1	CendR NRP1 mod 40.6
Fc1ccc(C(c2ccc(F)cc2)N2CCN(C/C=C/c3ccccc3)CC2)cc1	none
O=C1CC(c2ccccc2)c2cc(O)ccc2O1 (stereo not drawn)	none
CCOC(=O)c1csc(NC(=O)c2ccc3c(c2)OCCO3)n1	CendR NRP1 mod 28.7
Cc1cccc(C)c1OCCCN1CCCC1	none
CCN1C(=O)/C(=C/C=C2/SCCN2C)SC1=S	SKN-1 inh 27
N#Cc1c2ccc(O)cc2n2ccccc12	CendR NRP1 mod 31
CC1CCN(C(=O)CSc2nncn2C)CC1	CendR NRP1 mod 48
Cc1cc(C(O)c2ncc(-c3ccccc3C)[nH]2)ccc1F (stereo not drawn)	none
Clc1ccc(-c2nnc(SCc3nc4ccccc4[nH]3)o2)c(Cl)c1	none
COCC(=O)NCc1ccc2c(c1)cc(C)n2C	SKN-1 inh 47
O=[N+]([O-])c1ccc(COc2ccc(CN3CCCC3)cc2)cc1	SKN-1 inh 60.0 (no result: MT1-MMP act inh)
CN(C)S(=O)(=O)c1ccc(N2CCCC2)c(C(=O)NCCc2ccc(F)cc2)c1	none
COc1cc2sc3ccc(C#Cc4ccccn4)cc3c(=O)c2cc1OC	none
CN(C)C(=O)CN1C(=O)NC2(CCc3ccccc32)C1=O (stereo not drawn)	SKN-1 inh 37
CCCNC(=O)C1(CC2CC(c3ccccc3)=NO2)CCN(C(=O)c2ccccc2)CC1 (stereo not drawn)	CendR NRP1 mod 27.4
CCc1ccc(NS(=O)(=O)c2c(C(=O)N3CCCCCC3)c(C)n(C)c2C)cc1	CendR NRP1 mod 27.6
CC(C)(C)n1nnnc1C(c1ccccc1)N1CCN(c2ncccn2)CC1 (stereo not drawn)	none
